Experimental data: ChEMBL document CHEMBL1137240, “Conjugation of adenosine and hexa-(D-arginine) leads to a nanomolar bisubstrate-analog inhibitor of basophilic protein kinases” (J Med Chem, 2006)

Key:
[1] = target: Mitogen-activated protein kinase 13 (Homo sapiens) (UniProt O15264); test: Percent residual activity, relative to control, of SAPK4/p38 delta at 1 uM concentration of inhibitor in presence of 5 uM ATP
Procedure, shortened: (§1)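 It is expressed as percent of activity in control incubations without inhibitor, as the mean of duplicate determinations. The protocol follows earlier published panel methods.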

[2] = target: Lymphokine-activated killer T-cell-originated protein kinase (Homo sapiens) (UniProt Q96KB5); test: Percent residual activity, relative to control, of PBK at 1uM concentration of inhibitor in presence of 50uM ATP; procedure, shortened: as §1
[3] = target: Serine/threonine-protein kinase Nek7 (Homo sapiens) (UniProt Q8TDX7); test: Percent residual activity, relative to control, of NEK7 at 1 uM concentration of inhibitor in presence of 20 uM ATP; procedure, shortened: as §1
[4] = target: Mitogen-activated protein kinase 1 (Homo sapiens) (UniProt P28482); test: Percent residual activity, relative to control, of MAPK2/ERK2 at 1 uM concentration of inhibitor in presence of 50 uM ATP; procedure, shortened: as §1
[5] = target: Casein kinase II (Homo sapiens) (UniProt P67870+P68400+P19784); test: Percent residual activity, relative to control, of CK2 at 1 uM concentration of inhibitor in presence of 5 uM ATP; format: protein-complex assay; procedure, shortened: as §1
[6] = target: MAP kinase-interacting serine/threonine-protein kinase 1 (Homo sapiens) (UniProt Q9BUB5); test: Percent residual activity, relative to control, of MNK1 at 1 uM concentration of inhibitor in presence of 50 uM ATP; procedure, shortened: as §1
[7] = target: MAP kinase-interacting serine/threonine-protein kinase 2 (Homo sapiens) (UniProt Q9HBH9); test: Percent residual activity, relative to control, of MNK2 at 1 uM concentration of inhibitor in presence of 50 uM ATP; procedure, shortened: as §1
[8] = target: Mitogen-activated protein kinase 14 (Homo sapiens) (UniProt Q16539); test: Percent residual activity, relative to control, of SAPK2a/p38 at 1 uM concentration of inhibitor in presence of 50 uM ATP; procedure, shortened: as §1
[9] = target: Serine/threonine-protein kinase pim-2 (Homo sapiens) (UniProt Q9P1W9); test: Percent residual activity, relative to control, of PIM2 at 1uM concentration of inhibitor in presence of 5uM ATP; procedure, shortened: as §1
[10] = target: Ribosomal protein S6 kinase alpha-1 (Homo sapiens) (UniProt Q15418); test: Percent residual activity, relative to control, of MAPKAP-K1a/Rsk1 at 1 uM concentration of inhibitor in presence of 50 uM ATP; procedure, shortened: as §1
[11] = target: Serine/threonine-protein kinase Chk1 (Homo sapiens) (UniProt O14757); test: Percent residual activity, relative to control, of CHK1 at 1 uM concentration of inhibitor in presence of 20 uM ATP; procedure, shortened: as §1
[12] = target: Mitogen-activated protein kinase 15 (Homo sapiens) (UniProt Q8TD08); test: Percent residual activity, relative to control, of ERK8 at 1 uM concentration of inhibitor in presence of 5 uM ATP; procedure, shortened: as §1
[13] = target: Protein kinase C alpha type (Homo sapiens) (UniProt P17252); test: Percent residual activity, relative to control, of PKC alpha at 1uM concentration of inhibitor in presence of 20uM ATP; procedure, shortened: as §1
[14] = target: Tyrosine-protein kinase Lck (Homo sapiens) (UniProt P06239); test: Percent residual activity, relative to control, of Lck at 1uM concentration of inhibitor in presence of 50uM ATP; procedure, shortened: as §1
[15] = target: Glycogen synthase kinase-3 beta (Homo sapiens) (UniProt P49841); test: Percent residual activity, relative to control, of GSK3 beta at 1uM concentration of inhibitor in presence of 5uM ATP; procedure, shortened: as §1
[16] = target: MAP kinase-activated protein kinase 5 (Homo sapiens) (UniProt Q8IW41); test: Percent residual activity, relative to control, of PRAK at 1uM concentration of inhibitor in presence of 20uM ATP; procedure, shortened: as §1
[17] = target: Mitogen-activated protein kinase 10 (Homo sapiens) (UniProt P53779); test: Percent residual activity, relative to control, of JNK3 at 1uM concentration of inhibitor in presence of 50uM ATP; procedure, shortened: as §1
[18] = target: Inhibitor of nuclear factor kappa-B kinase subunit beta (Homo sapiens) (UniProt O14920); test: Percent residual activity, relative to control, of IKK beta at 1 uM concentration of inhibitor in presence of 5 uM ATP
Procedure, shortened: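 Kinase panel assay run at an ATP concentration close to the kinase's Km. Inhibitor tested at 1 µM. Activity expressed as percent residual relative to control incubations without inhibitor, as the mean of duplicate determinations.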

[19] = target: Proto-oncogene tyrosine-protein kinase Src (Homo sapiens) (UniProt P12931); test: Percent residual activity, relative to control, of Src at 1 uM concentration of inhibitor in presence of 50 uM ATP
Procedure, shortened: (§2)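 Methods followed an earlier description. Activity is given as percent residual activity relative to control incubations with the inhibitor omitted. Values are means of duplicate determinations.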

[20] = target: c-Jun N-terminal kinase, JNK (Homo sapiens) (UniProt P45983+P53779+P45984); test: Percent residual activity, relative to control, of JNK/SAPK1c at 1 uM concentration of inhibitor in presence of 20 uM ATP; format: protein assay; procedure, shortened: as §1
[21] = target: Eukaryotic elongation factor 2 kinase (Homo sapiens) (UniProt O00418); test: Percent residual activity, relative to control, of EF2K at 1 uM concentration of inhibitor in presence of 5 uM ATP; procedure, shortened: as §1
[22] = target: RAC-alpha serine/threonine-protein kinase (Homo sapiens) (UniProt P31749); test: Percent residual activity, relative to control, of PKB alpha (no ph) at 1 uM concentration of inhibitor in presence of 5 uM ATP; procedure, shortened: as §1
[23] = target: Dual specificity mitogen-activated protein kinase kinase 1 (Homo sapiens) (UniProt Q02750); test: Percent residual activity, relative to control, of MKK1 at 1 uM concentration of inhibitor in presence of 5 uM ATP; procedure, shortened: as §1
[24] = target: Myosin light chain kinase, smooth muscle (Homo sapiens) (UniProt Q15746); test: Percent residual activity, relative to control, of smMLCK at 1uM concentration of inhibitor in presence of 50uM ATP; procedure, shortened: as §2
[25] = target: Ribosomal protein S6 kinase (P70S6K) (Homo sapiens) (UniProt Q9UBS0+P23443); test: Percent residual activity, relative to control, of P70S6K at 1 uM concentration of inhibitor in presence of 20 uM ATP; format: protein-complex assay; procedure, shortened: as §1

Mitogen-activated protein kinase 10 (Homo sapiens), sequence (P53779 whole entry): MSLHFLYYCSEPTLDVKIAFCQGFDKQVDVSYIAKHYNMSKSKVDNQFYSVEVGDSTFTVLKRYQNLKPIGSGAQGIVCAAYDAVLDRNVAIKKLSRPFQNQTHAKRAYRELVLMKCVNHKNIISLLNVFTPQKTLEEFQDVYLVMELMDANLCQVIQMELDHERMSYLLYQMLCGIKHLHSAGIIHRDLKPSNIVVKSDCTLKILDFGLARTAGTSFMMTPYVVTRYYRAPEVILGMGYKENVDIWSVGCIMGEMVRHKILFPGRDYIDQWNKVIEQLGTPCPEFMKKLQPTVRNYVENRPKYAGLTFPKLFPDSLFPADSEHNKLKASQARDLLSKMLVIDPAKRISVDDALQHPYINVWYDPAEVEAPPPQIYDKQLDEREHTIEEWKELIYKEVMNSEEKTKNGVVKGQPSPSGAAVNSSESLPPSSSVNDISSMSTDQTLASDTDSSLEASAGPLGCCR
Serine/threonine-protein kinase Chk1 (Homo sapiens), sequence (O14757 whole entry): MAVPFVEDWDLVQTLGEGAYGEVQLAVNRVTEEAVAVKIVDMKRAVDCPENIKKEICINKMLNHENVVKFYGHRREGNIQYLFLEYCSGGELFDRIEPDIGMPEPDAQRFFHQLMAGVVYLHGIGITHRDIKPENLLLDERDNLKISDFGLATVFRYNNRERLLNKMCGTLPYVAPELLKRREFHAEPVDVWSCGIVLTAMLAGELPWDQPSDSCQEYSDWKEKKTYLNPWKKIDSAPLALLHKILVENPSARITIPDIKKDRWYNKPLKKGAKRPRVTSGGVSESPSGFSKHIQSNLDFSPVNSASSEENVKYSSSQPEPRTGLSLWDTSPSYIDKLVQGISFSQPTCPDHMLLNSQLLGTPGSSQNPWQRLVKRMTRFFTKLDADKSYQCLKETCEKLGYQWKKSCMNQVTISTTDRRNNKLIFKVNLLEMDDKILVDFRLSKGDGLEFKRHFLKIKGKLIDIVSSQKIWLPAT
Mitogen-activated protein kinase 15 (Homo sapiens), sequence (Q8TD08 whole entry): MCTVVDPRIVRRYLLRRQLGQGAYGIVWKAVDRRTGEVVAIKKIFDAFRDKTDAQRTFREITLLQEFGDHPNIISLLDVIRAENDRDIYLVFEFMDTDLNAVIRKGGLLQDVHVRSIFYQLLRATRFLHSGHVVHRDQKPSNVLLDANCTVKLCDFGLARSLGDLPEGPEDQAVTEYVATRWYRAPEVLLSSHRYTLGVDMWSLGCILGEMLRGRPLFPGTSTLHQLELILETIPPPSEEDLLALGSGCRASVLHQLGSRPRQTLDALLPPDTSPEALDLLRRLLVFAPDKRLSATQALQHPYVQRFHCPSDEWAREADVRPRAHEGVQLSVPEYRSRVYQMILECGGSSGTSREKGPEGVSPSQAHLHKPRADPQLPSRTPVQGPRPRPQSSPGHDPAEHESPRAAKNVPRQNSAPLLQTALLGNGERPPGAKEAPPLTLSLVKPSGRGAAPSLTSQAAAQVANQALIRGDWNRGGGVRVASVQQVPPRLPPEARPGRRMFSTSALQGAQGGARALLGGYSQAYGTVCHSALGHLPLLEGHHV
Myosin light chain kinase, smooth muscle (Homo sapiens), sequence (Q15746 whole entry): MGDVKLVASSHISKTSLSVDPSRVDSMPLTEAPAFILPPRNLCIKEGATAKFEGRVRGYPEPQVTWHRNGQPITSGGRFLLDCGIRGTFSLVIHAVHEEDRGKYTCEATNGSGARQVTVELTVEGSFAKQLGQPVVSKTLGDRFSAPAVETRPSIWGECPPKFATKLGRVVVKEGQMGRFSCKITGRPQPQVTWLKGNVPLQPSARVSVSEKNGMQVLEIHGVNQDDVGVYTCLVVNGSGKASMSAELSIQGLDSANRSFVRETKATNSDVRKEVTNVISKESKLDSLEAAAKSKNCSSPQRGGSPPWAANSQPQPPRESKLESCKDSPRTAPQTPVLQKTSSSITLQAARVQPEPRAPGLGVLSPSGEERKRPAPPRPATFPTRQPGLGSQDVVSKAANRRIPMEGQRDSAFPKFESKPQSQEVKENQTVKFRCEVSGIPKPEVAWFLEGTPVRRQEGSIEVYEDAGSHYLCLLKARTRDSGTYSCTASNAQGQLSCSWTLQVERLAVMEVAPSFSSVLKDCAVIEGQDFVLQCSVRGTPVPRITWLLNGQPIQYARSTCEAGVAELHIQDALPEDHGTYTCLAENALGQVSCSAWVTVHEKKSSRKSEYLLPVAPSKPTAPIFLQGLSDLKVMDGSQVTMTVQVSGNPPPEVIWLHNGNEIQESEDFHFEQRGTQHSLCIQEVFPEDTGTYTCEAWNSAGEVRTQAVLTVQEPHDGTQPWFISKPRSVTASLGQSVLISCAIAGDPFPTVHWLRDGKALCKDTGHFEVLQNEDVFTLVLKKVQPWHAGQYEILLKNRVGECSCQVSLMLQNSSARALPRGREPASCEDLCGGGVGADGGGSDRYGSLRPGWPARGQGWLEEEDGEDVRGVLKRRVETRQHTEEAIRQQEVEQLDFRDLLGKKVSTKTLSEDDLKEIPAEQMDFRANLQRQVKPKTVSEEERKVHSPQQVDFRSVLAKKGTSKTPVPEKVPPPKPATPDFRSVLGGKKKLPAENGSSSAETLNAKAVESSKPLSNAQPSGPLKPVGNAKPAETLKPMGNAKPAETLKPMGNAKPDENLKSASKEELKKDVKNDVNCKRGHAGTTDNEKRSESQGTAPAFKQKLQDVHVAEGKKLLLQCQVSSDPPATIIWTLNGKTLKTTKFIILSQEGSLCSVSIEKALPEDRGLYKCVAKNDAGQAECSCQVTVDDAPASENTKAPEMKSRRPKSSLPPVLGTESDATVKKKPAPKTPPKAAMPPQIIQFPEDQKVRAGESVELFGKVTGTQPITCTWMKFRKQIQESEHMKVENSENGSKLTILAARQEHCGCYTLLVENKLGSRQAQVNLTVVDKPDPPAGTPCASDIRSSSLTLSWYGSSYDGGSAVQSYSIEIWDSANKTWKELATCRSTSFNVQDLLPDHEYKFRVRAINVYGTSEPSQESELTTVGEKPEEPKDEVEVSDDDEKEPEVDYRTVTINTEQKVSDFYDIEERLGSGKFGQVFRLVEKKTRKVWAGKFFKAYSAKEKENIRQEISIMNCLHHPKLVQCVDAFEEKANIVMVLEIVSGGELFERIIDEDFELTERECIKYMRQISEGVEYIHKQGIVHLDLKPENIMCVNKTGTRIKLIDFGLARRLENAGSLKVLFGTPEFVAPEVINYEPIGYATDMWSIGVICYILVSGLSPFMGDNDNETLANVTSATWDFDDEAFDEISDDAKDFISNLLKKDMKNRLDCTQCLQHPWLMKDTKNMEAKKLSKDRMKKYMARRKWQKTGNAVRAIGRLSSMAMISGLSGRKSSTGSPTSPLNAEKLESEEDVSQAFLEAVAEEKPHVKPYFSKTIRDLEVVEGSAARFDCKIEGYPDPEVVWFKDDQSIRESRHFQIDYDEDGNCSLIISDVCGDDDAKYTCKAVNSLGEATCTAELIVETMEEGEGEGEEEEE
Serine/threonine-protein kinase pim-2 (Homo sapiens), sequence (Q9P1W9 whole entry, looked up): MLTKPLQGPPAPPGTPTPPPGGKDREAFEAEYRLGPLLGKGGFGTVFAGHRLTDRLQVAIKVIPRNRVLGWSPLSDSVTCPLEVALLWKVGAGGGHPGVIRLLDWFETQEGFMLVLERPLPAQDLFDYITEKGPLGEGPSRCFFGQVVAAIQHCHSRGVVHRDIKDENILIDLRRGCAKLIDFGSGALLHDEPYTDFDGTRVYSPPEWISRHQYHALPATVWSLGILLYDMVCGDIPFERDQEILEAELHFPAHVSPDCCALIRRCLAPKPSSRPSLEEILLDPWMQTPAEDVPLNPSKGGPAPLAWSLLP
Dual specificity mitogen-activated protein kinase kinase 1 (Homo sapiens), sequence (Q02750 whole entry): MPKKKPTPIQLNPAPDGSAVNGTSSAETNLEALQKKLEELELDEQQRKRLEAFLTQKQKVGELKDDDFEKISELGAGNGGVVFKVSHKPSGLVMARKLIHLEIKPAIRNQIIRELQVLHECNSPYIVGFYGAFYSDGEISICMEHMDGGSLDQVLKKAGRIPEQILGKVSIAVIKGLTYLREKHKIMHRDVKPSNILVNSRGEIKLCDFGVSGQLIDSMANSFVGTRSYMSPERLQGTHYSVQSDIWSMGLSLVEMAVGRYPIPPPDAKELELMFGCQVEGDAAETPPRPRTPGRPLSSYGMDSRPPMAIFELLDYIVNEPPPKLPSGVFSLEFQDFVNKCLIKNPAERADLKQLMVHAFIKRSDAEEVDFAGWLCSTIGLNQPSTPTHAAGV

How did the Activity [1] turn out when `N=C(N)NCCC[C@@H](NC(=O)[C@@H](CCCNC(=N)N)NC(=O)[C@@H](CCCNC(=N)N)NC(=O)[C@@H](CCCNC(=N)N)NC(=O)[C@@H](CCCNC(=N)N)NC(=O)[C@@H](CCCNC(=N)N)NC(=O)CCCCCNC(=O)[C@H]1O[C@@H](n2cnc3c(N)ncnc32)[C@H](O)[C@@H]1O)C(N)=O` was run?
The Activity was 107%.

What about the Activity [2] of the same compound?
Its Activity is 88%.

And the Activity [3]?
Its Activity is 58%.

What about the Activity [4] of the same compound?
The Activity was 100%.

And the Activity [5]?
Its Activity is 104%.

And the Activity [6]?
The Activity was 102%.

And the Activity [7]?
The Activity was 99%.

What about the Activity [8] of the same compound?
The Activity was 79%.

And the Activity [9]?
Its Activity is 38%.

And the Activity [10]?
Its Activity is 28%.

And the Activity [11]?
The Activity was 16%.

And the Activity [12]?
Its Activity is 50%.

What about the Activity [13] of the same compound?
Its Activity is 31%.

And the Activity [14]?
The Activity was 70%.

And the Activity [15]?
The Activity was 56%.

What about the Activity [16] of the same compound?
Its Activity is 89%.

And the Activity [17]?
The Activity was 91%.

What about the Activity [18] of the same compound?
Its Activity is 94%.

And the Activity [19]?
Its Activity is 84%.

What about the Activity [20] of the same compound?
The Activity was 70%.

And the Activity [21]?
Its Activity is 92%.

And the Activity [22]?
Its Activity is 2%.

And the Activity [23]?
Its Activity is 77%.

And the Activity [24]?
Its Activity is 72%.

What about the Activity [25] of the same compound?
Its Activity is 7%.
